Data as given in ChEMBL document CHEMBL1157407, “Inhibitors of bacterial multidrug efflux pumps from the resin glycosides of Ipomoea murucoides” (2008).
≈ marks a conversion by molar mass, not a printed value.

What was measured:
Type in all cases: functional
Staphylococcus aureus [1] = assay: Antimicrobial activity against Staphylococcus aureus ATCC 25923
Summary of the method: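 Broth microdilution MIC per NCCLS guidelines, at least in duplicate. Inoculum 5×10^5 cfu prepared in 0.9% saline against a McFarland standard. Cation-adjusted Mueller-Hinton broth with 20 mg/L Ca2+ and 10 mg/L Mg2+. Compounds dissolved in DMSO, then 2-fold serial dilutions, final 1–512 μg/mL; DMSO at most 3.125% v/v. MIC is the lowest concentration giving no visible growth.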

Staphylococcus aureus [2] = assay: Antimicrobial activity against epidemic methicillin-resistant Staphylococcus aureus 15 containing mecA gene
Summary of the method: (§1)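 Broth microdilution MIC per NCCLS guidelines, at least in duplicate, in cation-adjusted Mueller-Hinton broth (20 mg/L Ca2+, 10 mg/L Mg2+). Strains grown on nutrient agar first. Inoculum 5×10^5 cfu prepared in 0.9% saline against a McFarland standard. Compounds dissolved in DMSO, 2-fold serial dilutions, final 1–512 µg/mL (DMSO ≤3.125% v/v). MIC taken as lowest concentration with no visible growth.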

Staphylococcus aureus [3] = assay: Antimicrobial activity against methicillin-resistant Staphylococcus aureus XU212; summary of the method: as §1
KB = assay: Cytotoxicity against human KB cells after 72 hrs; details: read-out: ED50 (the source's name)
Summary of the method: (§2)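 Cells grown in RPMI 1640 with 10% fetal bovine serum at 37 °C, 5% CO2, humidified. Log-phase cells treated in triplicate with test samples at 0.16–20 μg/mL for 72 h. Growth read by the NCI sulforhodamine method. ED50 is the dose inhibiting 50% of control growth, estimated from a semilog plot of concentration against percentage of viable cells.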

Staphylococcus aureus [4] = assay: Antimicrobial activity against multidrug-resistant Staphylococcus aureus over expressing NorA MDR efflux pump; summary of the method: as §1
HEp-2 = assay: Cytotoxicity against human Hep2 cells after 72 hrs; details: HEp-2, 72 h, read-out: ED50 (the source's name); summary of the method: as §2
HeLa = assay: Cytotoxicity against human HeLa cells after 72 hrs; details: read-out: ED50 (the source's name); summary of the method: as §2

Row | Structure (SMILES) | MIC (Staphylococcus aureus [1]) [µg/mL] | MIC (Staphylococcus aureus [2]) [µg/mL] | MIC (Staphylococcus aureus [3]) [µg/mL] | EC50 (KB) [µg/mL] | MIC (Staphylococcus aureus [4]) [µg/mL] | EC50 (HEp-2) [µg/mL] | EC50 (HeLa) [µg/mL]
1 | CCCCC[C@H]1CCCCCCCCCC(=O)O[C@H]2[C@@H](O)[C@H](O[C@H]3[C@H](O1)O[C@H](C)[C@H](O)[C@@H]3O)O[C@@H](C)[C@@H]2O[C@@H]1O[C@@H](C)[C@H](O[C@@H]2O[C@@H](C)[C@H](OC(=O)[C@@H](C)CC)[C@@H](O)[C@H]2O)[C@@H](O[C@@H]2O[C@@H](C)[C@H](O)[C@@H](O)[C@H]2O)[C@H]1OC(=O)[C@@H](C)CC [STOLONIFERIN I] | > 512 | 512 (≈ 444 µM) | 256 (≈ 222 µM) | > 20 | 64 (≈ 55.5 µM) | > 20 | > 20
2 | CCCCC[C@H]1CCCCCCCCCC(=O)O[C@H]2[C@H](O)[C@@H](CO)O[C@@H](O[C@H]3[C@H](O1)O[C@H](C)[C@H](O)[C@@H]3O)[C@@H]2O[C@@H]1O[C@@H](C)[C@H](OC(=O)[C@@H](C)CC)[C@@H](O[C@@H]2O[C@@H](C)[C@H](O)[C@@H](O)[C@H]2O)[C@H]1OC(=O)[C@@H](C)CC [TRICOLORIN A] | 16 (≈ 15.6 µM) | 4 (≈ 3.91 µM) | 8 (≈ 7.82 µM) | 1 (≈ 0.977 µM) | 8 (≈ 7.82 µM) | 1.6 (≈ 1.56 µM) | 4.7 (≈ 4.59 µM)
3 | CCCCC[C@H]1CCCCCCCCCC(=O)O[C@H]2[C@H](O)[C@@H](CO)O[C@@H](O[C@H]3[C@H](O1)O[C@H](C)[C@@H](O)[C@@H]3O)[C@@H]2O[C@@H]1O[C@@H](C)[C@H](OC(=O)[C@@H](C)CC)[C@@H](O[C@@H]2O[C@@H](C)[C@H](O)[C@@H](O)[C@H]2O)[C@H]1OC(=O)[C@@H](C)CC [TRICOLORIN E] | 16 (≈ 15.6 µM) | 8 (≈ 7.82 µM) | 8 (≈ 7.82 µM) | > 20 | 8 (≈ 7.82 µM) | > 20 | > 20
